Assay results from ChEMBL document CHEMBL1151906, “Discovery and structure-activity relationships of pentanedioic acid diamides as potent inhibitors of 11beta-hydroxysteroid dehydrogenase type I” (Bioorg Med Chem Lett, 2009).
pIC50: −log10 of the molar value. Values after ≈ are worked out from the molar mass of the structure shown.

Columns and labels:
[1] = target: T1, 11-beta-hydroxysteroid dehydrogenase 1 (Homo sapiens, UniProt P28845); experiment: Inhibition of human recombinant 11beta-HSD1 expressed in Escherichia coli assessed as cortisol level after 150 mins by HTRF assay
Target sequence in this assay (P28845 whole entry): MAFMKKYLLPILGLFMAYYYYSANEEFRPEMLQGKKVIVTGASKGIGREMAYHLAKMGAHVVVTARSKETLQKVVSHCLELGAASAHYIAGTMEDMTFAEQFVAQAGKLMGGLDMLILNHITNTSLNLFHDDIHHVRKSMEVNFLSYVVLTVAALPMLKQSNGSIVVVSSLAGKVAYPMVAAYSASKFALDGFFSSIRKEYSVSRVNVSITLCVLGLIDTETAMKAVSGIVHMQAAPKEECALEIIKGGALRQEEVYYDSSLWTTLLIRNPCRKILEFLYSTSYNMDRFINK

[2] = target: T2, 11-beta-hydroxysteroid dehydrogenase 1 (Mus musculus, UniProt P50172); experiment: Inhibition of 11beta-HSD1 in mouse liver microsome
Summary of the method: (§1)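 Liver microsome fractions (2.5 µg) used as the enzyme source. Run in 30 mM Hepes pH 7.4 with 1 mM EDTA, 1 mM G-6P and cortisone/NADPH (200 nM/200 µM). Incubated 150 min at 37 °C, stopped with 18β-glycyrrhetinic acid, cortisol read by HTRF.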

[3] = target: 11-beta-hydroxysteroid dehydrogenase 1 (Rattus norvegicus, UniProt P16232); experiment: Inhibition of 11beta-HSD1 in rat liver microsome; type: microsomes; summary of the method: as §1
[4] = target: T2, 11-beta-hydroxysteroid dehydrogenase 1; experiment: Inhibition of 11beta-HSD1 in mouse 3T3L1 cells assessed as cortisol level by HTRF assay; type: cell-based, 3T3-L1
Summary of the method: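 3T3L1 cells differentiated 5 days into adipocytes, then cultured 4 days before 150 min exposure to compound (10^-5–10^-7 M). Cortisol in the culture supernatant is measured by HTRF to give 11β-HSD1 activity.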

[5] = target: T3, 11-beta-hydroxysteroid dehydrogenase type 2 (Homo sapiens, UniProt P80365); experiment: Inhibition of human recombinant 11beta-HSD2 expressed in Escherichia coli assessed as cortisol level after 60 mins by HTRF assay
T3 sequence (P80365 whole entry): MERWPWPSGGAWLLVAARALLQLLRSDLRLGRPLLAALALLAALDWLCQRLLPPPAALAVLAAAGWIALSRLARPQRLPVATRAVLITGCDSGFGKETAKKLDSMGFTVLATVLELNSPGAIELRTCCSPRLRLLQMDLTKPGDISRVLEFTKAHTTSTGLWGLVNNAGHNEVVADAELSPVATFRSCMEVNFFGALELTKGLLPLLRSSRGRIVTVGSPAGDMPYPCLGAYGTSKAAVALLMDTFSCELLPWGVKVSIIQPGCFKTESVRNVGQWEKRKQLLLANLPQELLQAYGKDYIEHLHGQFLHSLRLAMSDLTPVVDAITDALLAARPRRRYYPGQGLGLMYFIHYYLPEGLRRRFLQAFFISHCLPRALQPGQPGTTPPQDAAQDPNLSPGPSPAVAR
Summary of the method: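 Enzyme is recombinant human 11β-HSD2 (E. coli-expressed) in 50 mM Tris pH 7.8 with 1 mM MgCl2 and 0.5 mM NAD. Reaction starts with 20 nM cortisol, runs at room temperature, and is stopped with carbenoxolone 10 µM. Cortisol is quantified by HTRF.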

[6] = Solubility in water; type: physicochemical
[7] = Half life in rat plasma at 0.2 mg/kg, iv and 0.5 mg/kg, po; type: ADME, organism-based
Summary of the method: (§2)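 Male rats given a low-dose cassette (cocktail): 0.2 mg/kg i.v. and 0.5 mg/kg p.o.; plasma PK parameters are means of 3 rats. Unchanged drug recovered in faeces collected 0–24 h after each route.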

[8] = Bioavailability in rat at 0.2 mg/kg, iv and 0.5 mg/kg, po; type: ADME, organism-based; conditions: in vivo; summary of the method: as §2
[9] = Volume of distribution at steady state in rat at 0.2 mg/kg, iv and 0.5 mg/kg, po; type: ADME, organism-based; conditions: in vivo, read-out: Vdss; summary of the method: as §2
[10] = Drug absorption in rat assessed as recovery of unchanged drug in feces at 0.2 mg/kg, iv after 24 hrs; type: ADME, organism-based; design: dose 0.2 mg/kg, route intravenous; conditions: faeces, read-out: Drug uptake; summary of the method: as §2
[11] = Drug absorption in rat assessed as recovery of unchanged drug in feces at 0.5 mg/kg, po after 24 hrs; type: ADME, organism-based; design: dose 0.5 mg/kg, route oral; conditions: faeces, read-out: Drug uptake; summary of the method: as §2
[12] = Protein binding in human serum; type: ADME, cell-free; conditions: read-out: PB (converted)
[13] = Clearance in rat at 0.2 mg/kg, iv and 0.5 mg/kg, po; type: ADME, organism-based; conditions: in vivo; summary of the method: as §2
[14] = target: T1, 11-beta-hydroxysteroid dehydrogenase 1; conditions: at 1 µM
Target sequence in this assay (P28845 whole entry, looked up): as the sequence (P28845 whole entry) above

[15] = target: T1, 11-beta-hydroxysteroid dehydrogenase 1; experiment: Inhibition of human 11beta-HSD1
Target sequence in this assay (P28845 whole entry): as the sequence (P28845 whole entry) above

T2 sequence (P50172 whole entry): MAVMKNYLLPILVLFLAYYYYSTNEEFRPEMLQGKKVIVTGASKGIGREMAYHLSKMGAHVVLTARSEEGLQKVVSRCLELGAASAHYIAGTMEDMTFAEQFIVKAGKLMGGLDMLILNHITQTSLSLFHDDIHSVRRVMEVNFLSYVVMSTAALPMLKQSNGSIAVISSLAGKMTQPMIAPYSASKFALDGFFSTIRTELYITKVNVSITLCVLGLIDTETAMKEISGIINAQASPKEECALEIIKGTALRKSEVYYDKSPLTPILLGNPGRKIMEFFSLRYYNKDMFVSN
11-beta-hydroxysteroid dehydrogenase 1 (Rattus norvegicus, UniProt P16232), sequence (P16232 whole entry): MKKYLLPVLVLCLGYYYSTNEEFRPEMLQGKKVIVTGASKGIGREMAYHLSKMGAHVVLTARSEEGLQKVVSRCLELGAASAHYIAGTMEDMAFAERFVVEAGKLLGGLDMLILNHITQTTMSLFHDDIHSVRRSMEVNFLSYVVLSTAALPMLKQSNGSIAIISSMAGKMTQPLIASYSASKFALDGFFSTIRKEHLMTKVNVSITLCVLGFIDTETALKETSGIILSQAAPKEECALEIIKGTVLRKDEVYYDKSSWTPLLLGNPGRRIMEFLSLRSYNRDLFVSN

CC(C)(CC(=O)NC1CC1)CC(=O)N[C@H]1C2CC3CC1C[C@@](O)(C3)C2
pIC50 [1]: 6.26

CC(C)(CC(=O)NC1CC1)CC(=O)N[C@H]1C2CC3CC1C[C@](C(N)=O)(C3)C2
pIC50 [1]: 8.10 | pIC50 [2]: 8.00 | pIC50 [3]: 7.51 | pIC50 [4]: > 6.00 | pIC50 [5]: < 5.00 | solubility [6]: 491 µg/mL (≈ 1310 µM) | half-life [7]: 36 min | bioavailability [8]: 10% | Vd [9]: 3.1 L/kg | dose excreted at 24 h [10]: 24% | dose excreted at 24 h [11]: 50% | fraction unbound [12]: > 0.8 | clearance [13]: 55 mL/min/kg

CN1CCN(C(=O)CC2(CC(=O)O)CCCC2)CC1
inhibition [14]: 0%

O=C(CCCC(=O)NC1C2CC3CC(C2)CC1C3)NC1CC1 (stereo unspecified)
pIC50 [1]: < 6.00

CC(C)(CC(=O)NC1CC1)CC(=O)N[C@H]1C2CC3CC1C[C@](O)(C3)C2
pIC50 [1]: 8.10 | pIC50 [2]: 7.06 | pIC50 [3]: 6.01 | pIC50 [4]: > 7.00 | pIC50 [5]: < 5.00 | solubility [6]: 597 µg/mL (≈ 1710 µM) | half-life [7]: 72 min | bioavailability [8]: 30% | Vd [9]: 2.7 L/kg | dose excreted at 24 h [10]: 20% | dose excreted at 24 h [11]: 22% | fraction unbound [12]: 0.6 | clearance [13]: 30 mL/min/kg

CC(C)(CC(=O)NC1CC1)CC(=O)N[C@H]1C2CC3CC1C[C@](C(=O)O)(C3)C2
pIC50 [1]: < 6.00

O=C(O)CC1(CC(=O)NCc2ccc(F)cc2Cl)CCCC1
pIC50 [15]: 5.92
